ChEMBL document CHEMBL1151758, “Synthesis of polyfluoro ketones for selective inhibition of human phospholipase A2 enzymes” (J Med Chem, 2008)

Key:
[1] = biological target: T1, Cytosolic phospholipase A2 (Homo sapiens) (UniProt P47712); test: Inhibition of human group 4A cPLA2 at 0.091 mol fraction by mixed micelle-based assay
T1 sequence (whole entry): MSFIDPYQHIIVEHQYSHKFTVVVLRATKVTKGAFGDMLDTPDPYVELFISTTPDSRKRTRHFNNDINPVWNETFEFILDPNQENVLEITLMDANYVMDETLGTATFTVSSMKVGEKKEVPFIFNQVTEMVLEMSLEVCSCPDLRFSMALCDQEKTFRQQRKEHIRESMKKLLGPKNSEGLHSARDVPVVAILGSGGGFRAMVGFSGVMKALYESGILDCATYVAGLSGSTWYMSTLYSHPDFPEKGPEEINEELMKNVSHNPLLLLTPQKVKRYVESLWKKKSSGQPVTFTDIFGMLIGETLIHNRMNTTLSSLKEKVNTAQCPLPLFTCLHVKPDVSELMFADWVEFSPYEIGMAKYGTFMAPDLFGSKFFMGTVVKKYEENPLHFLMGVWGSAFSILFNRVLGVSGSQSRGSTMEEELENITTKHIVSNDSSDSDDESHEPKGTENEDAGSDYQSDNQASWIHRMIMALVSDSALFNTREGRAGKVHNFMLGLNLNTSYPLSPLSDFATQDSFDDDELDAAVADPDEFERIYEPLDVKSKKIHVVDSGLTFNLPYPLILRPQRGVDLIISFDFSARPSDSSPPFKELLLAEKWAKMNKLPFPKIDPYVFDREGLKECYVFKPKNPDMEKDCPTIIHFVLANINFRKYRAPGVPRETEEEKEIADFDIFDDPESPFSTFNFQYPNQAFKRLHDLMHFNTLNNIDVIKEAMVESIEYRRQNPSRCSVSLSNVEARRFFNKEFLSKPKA
Procedure, shortened: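 Modified Dole assay, radiolabel release. Buffer: 100 mM HEPES pH 7.5, 90 μM CaCl2, 2 mM DTT, 0.1 mg/ml BSA. Percent inhibition measured with inhibitor at 0.091 mole fraction of the total substrate interface.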

[2] = biological target: T2, 85/88 kDa calcium-independent phospholipase A2 (Homo sapiens) (UniProt O60733); test: Inhibition of human group 6A iPLA2 at 0.091 mol fraction by mixed micelle-based assay
T2 sequence (whole entry): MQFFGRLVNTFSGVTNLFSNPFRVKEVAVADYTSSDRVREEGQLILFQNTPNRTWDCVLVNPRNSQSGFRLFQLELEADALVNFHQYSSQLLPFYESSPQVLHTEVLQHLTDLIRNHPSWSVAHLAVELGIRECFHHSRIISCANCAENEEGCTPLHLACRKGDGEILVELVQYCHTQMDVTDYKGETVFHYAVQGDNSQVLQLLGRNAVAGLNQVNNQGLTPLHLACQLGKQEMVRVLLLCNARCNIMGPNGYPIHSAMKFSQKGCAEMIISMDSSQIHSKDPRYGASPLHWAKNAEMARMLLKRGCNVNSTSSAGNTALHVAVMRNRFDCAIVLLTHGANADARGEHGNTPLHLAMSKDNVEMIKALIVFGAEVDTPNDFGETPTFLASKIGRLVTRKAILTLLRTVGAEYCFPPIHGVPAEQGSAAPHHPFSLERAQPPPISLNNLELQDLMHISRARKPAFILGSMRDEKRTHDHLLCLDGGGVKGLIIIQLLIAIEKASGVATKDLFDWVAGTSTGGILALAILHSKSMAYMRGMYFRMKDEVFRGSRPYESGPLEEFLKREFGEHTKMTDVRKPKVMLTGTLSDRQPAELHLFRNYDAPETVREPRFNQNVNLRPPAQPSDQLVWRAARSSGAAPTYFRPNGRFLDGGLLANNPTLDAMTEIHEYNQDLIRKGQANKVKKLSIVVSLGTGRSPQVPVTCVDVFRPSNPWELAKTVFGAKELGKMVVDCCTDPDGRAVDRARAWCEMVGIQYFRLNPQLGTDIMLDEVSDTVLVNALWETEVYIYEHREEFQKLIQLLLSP
Procedure, shortened: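 Modified Dole assay. Buffer: 200 mM HEPES pH 7.0, 1 mM ATP, 2 mM DTT, 0.1 mg/ml BSA. Percent inhibition read with inhibitor at 0.091 mole fraction of the total substrate interface.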

[3] = biological target: T3, Phospholipase A2 group V (Homo sapiens) (UniProt P39877); test: Inhibition of human group 5 sPLA2 at 0.091 mol fraction by mixed micelle-based assay
T3 sequence (whole entry): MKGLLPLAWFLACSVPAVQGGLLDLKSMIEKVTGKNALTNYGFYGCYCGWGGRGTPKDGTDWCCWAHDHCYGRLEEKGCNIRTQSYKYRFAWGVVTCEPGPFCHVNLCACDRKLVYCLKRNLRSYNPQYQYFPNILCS
Procedure, shortened: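 Modified Dole assay. Inhibitor present at 0.091 mole fraction of the total substrate interface; percent inhibition recorded.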

[4] = biological target: T2, 85/88 kDa calcium-independent phospholipase A2 (Homo sapiens); test: Inhibition of human group 6A iPLA2 by mixed micelle-based assay
Procedure, shortened: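 Modified Dole assay. Buffer: 200 mM HEPES pH 7.0, 1 mM ATP, 2 mM DTT, 0.1 mg/ml BSA. XI(50) is the inhibitor mole fraction in the total interface causing 50% inhibition. It was estimated for compounds exceeding 90% inhibition at 0.091 mole fraction.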

[5] = biological target: T1, Cytosolic phospholipase A2 (Homo sapiens); test: Inhibition of human group 4A cPLA2 by mixed micelle-based assay
Procedure, shortened: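 Buffer: 100 mM HEPES pH 7.5, 90 μM CaCl2, 2 mM DTT, 0.1 mg/ml BSA. XI(50) is the inhibitor mole fraction in the total substrate interface that gives 50% inhibition. It was estimated for compounds giving >90% inhibition at 0.091 mole fraction.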

[6] = biological target: T3, Phospholipase A2 group V (Homo sapiens); test: Inhibition of human group 5 sPLA2 by mixed micelle-based assay
Procedure, shortened: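 Modified Dole assay. XI(50) is the inhibitor mole fraction of the total interface that halves activity. It was estimated only where inhibition at 0.091 mole fraction exceeded 90%.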

SMILES | inhibition [1] | inhibition [2] | inhibition [3] | XI50 [4] | XI50 [5] | XI50 [6]
OC(O)(C(F)(F)F)C(F)(F)CCCc1ccccc1 | 27% | 49% | 59% |  |  | 
CCCCCCCCCCCCCCC(F)C(=O)C(F)(F)F (stereo not drawn) | 94% | 93% | 86% | 0.0011 | 0.0167 | 0.0236
CCCCCCCCCCCCCCCC(=O)C(F)(F)C(F)(F)F | < 25% | 50% | 43% |  |  | 
CCCCCCOc1ccc(CCC(=O)C(F)(F)C(F)(F)F)cc1 | 73% | 95% | 86% | 0.0075 |  | 
CCCCCCOc1ccc(CCC(=O)C(F)(F)F)cc1 | 91% | 85% | 82% | 0.0328 | 0.0199 | 
CCCCCCCCCCOc1ccc(CCCCC(=O)C(F)(F)F)cc1 | 95% | 94% | 84% | 0.0166 | 0.0116 | 
CCCCCCCCCCCCCCCC(=O)C(F)(F)F | 96% | 92% | 79% | 0.0195 | 0.0223 | 
CCCCCCCCCCOc1ccc(CCC(=O)C(F)(F)F)cc1 | 96% | 94% | 80% | 0.0208 | 0.0156 | 

Other lines, results leading:

inhibition [1] | inhibition [2] | inhibition [3] | XI50 [4] | XI50 [5] | XI50 [6] | SMILES
56% | 98% | 46% | 0.0065 |  |  | O=C(CCCCCc1ccccc1)C(F)(F)C(F)(F)F
65% | 98% | 75% | 0.0065 |  |  | O=C(CCCCCCc1ccccc1)C(F)(F)C(F)(F)F
62% | 96% | 48% | 0.0025 |  |  | O=C(CCCCCc1ccccc1)C(F)(F)F
88% | 71% | 49% |  |  |  | O=C(CCc1ccc(OCc2ccccc2)cc1)C(F)(F)F
< 25% | 98% | 28% | 0.0073 |  |  | O=C(CCCCc1ccccc1)C(F)(F)C(F)(F)F
68% | 99% | 53% | 0.0018 |  |  | O=C(CCCCCCc1ccccc1)C(F)(F)F
92% | 91% | 86% | 0.0169 | 0.0098 |  | CCCCCCOc1ccc(CCCCC(=O)C(F)(F)F)cc1
38% | 96% | < 25% | 0.0096 |  |  | O=C(CCCCc1ccccc1)C(F)(F)F
